{"source": "ChEMBL document CHEMBL4354800", "about": "“Amphiphilic nebramine-based hybrids Rescue legacy antibiotics from intrinsic resistance in multidrug-resistant Gram-negative bacilli” (Eur J Med Chem, 2019)", "assay_type_in_all_cases": "functional", "key": {"Pseudomonas aeruginosa [1]": {"test_system": "Pseudomonas aeruginosa", "test": "Potentiation of moxifloxacin-induced antibacterial activity against MDR/XDR Pseudomonas aeruginosa isolate 91433 devoid of GyrA T83I mutant assessed as fold reduction in moxifloxacin MIC at 9 uM incubated for 18 hrs by broth microdilution method", "method_in_brief": "(§1)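 CLSI broth microdilution. Overnight cultures were set to 0.5 McFarland in saline, diluted 1:50 in Mueller-Hinton broth to a final 5 × 10^5 CFU/mL, and incubated 18 h at 37 °C against 2-fold antibiotic dilutions. A fixed adjuvant level was present throughout. MIC = lowest concentration with no visible turbidity, confirmed at 590 nm. Potentiation = fold drop in antibiotic MIC versus antibiotic alone.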"}, "Escherichia coli": {"test_system": "Escherichia coli", "test": "Potentiation of minocycline-induced antibacterial activity against Escherichia coli 107115 assessed as fold reduction in minocycline MIC at 4.1 uM incubated for 18 hrs by broth dilution method", "method_in_brief": "(§2)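 Antibiotic MIC determined by CLSI broth microdilution (MHB, 5 × 10^5 CFU/mL, 18 h, 37 °C), once alone and once with a fixed concentration of the adjuvant. Potentiation is the ratio of the antibiotic MIC alone to its MIC in the presence of the adjuvant.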"}, "Klebsiella pneumoniae [2]": {"test_system": "Klebsiella pneumoniae", "test": "Potentiation of rifampicin-induced antibacterial activity against Klebsiella pneumoniae 113254 assessed as fold reduction in rifampicin MIC at 4.1 uM incubated for 18 hrs by broth dilution method", "method_in_brief": "as §2"}, "Acinetobacter baumannii [3]": {"test_system": "Acinetobacter baumannii", "test": "Synergistic antibacterial activity against multidrug-resistant Acinetobacter baumannii AB92247 assessed as fractional inhibitory concentration index in presence of rifampicin incubated for 18 hrs by broth dilution method"}, "Acinetobacter baumannii [4]": {"test_system": "Acinetobacter baumannii", "test": "Synergistic antibacterial activity against multidrug-resistant Acinetobacter baumannii AB030 assessed as fractional inhibitory concentration index in presence of minocycline incubated for 18 hrs by broth dilution method"}, "Acinetobacter baumannii [5]": {"test_system": "Acinetobacter baumannii", "test": "Synergistic antibacterial activity against multidrug-resistant Acinetobacter baumannii 110193 assessed as fractional inhibitory concentration index in presence of rifampicin incubated for 18 hrs by broth dilution method"}, "Pseudomonas aeruginosa [6]": {"test_system": "Pseudomonas aeruginosa", "test": "Potentiation of minocycline-induced antimicrobial activity against MDR/XDR Pseudomonas aeruginosa isolate 101885 harboring GyrA Thr83Ile mutant assessed as minocycline MIC80 incubated for 18 hrs by broth microdilution method (reference value: 32 microg/ml)", "conditions": "isolate 101885, 18 h"}, "Pseudomonas aeruginosa [7]": {"test_system": "Pseudomonas aeruginosa", "test": "Potentiation of rifampicin-induced antibacterial activity against MDR/XDR Pseudomonas aeruginosa isolate PA262-101856 harboring GyrA T83I mutant assessed as fold reduction in rifampicin MIC at 7.5 uM incubated for 18 hrs by broth microdilution method", "method_in_brief": "as §1"}, "Klebsiella pneumoniae [8]": {"test_system": "Klebsiella pneumoniae", "test": "Potentiation of minocycline-induced antibacterial activity against Klebsiella pneumoniae 116381 assessed as fold reduction in minocycline MIC at 7.5 uM incubated for 18 hrs by broth dilution method", "method_in_brief": "as §2"}, "Acinetobacter baumannii [9]": {"test_system": "Acinetobacter baumannii", "test": "Synergistic antibacterial activity against multidrug-resistant Acinetobacter baumannii AB031 assessed as fractional inhibitory concentration index in presence of minocycline incubated for 18 hrs by broth dilution method"}, "Pseudomonas aeruginosa [10]": {"test_system": "Pseudomonas aeruginosa", "test": "Potentiation of moxifloxacin-induced antibacterial activity against MDR/XDR Pseudomonas aeruginosa isolate PA264-104354 harboring GyrA T83I mutant assessed as fold reduction in moxifloxacin MIC at 7.5 uM incubated for 18 hrs by broth microdilution method", "method_in_brief": "as §1"}, "Pseudomonas aeruginosa [11]": {"test_system": "Pseudomonas aeruginosa", "test": "Potentiation of ciprofloxacin-induced antibacterial activity against MDR/XDR Pseudomonas aeruginosa isolate 91433 devoid of GyrA T83I mutant assessed as fold reduction in ciprofloxacin MIC at 7.5 uM incubated for 18 hrs by broth microdilution method"}, "Pseudomonas aeruginosa [12]": {"test_system": "Pseudomonas aeruginosa", "test": "Potentiation of rifampicin-induced antibacterial activity against MDR/XDR Pseudomonas aeruginosa isolate 101243 devoid of GyrA T83I mutant assessed as fold reduction in rifampicin MIC at 7.5 uM incubated for 18 hrs by broth microdilution method", "method_in_brief": "as §1"}}, "data": [{"smiles": "Cl.Cl.Cl.Cl.Cl.Cl.NC[C@H]1O[C@H](O[C@H]2[C@H](OCCCCCCCCCCN3CCN(Cc4cccc5ccccc45)CC3)[C@@H](O)[C@H](N)C[C@@H]2N)[C@H](N)C[C@@H]1O", "values": [{"measurement": "fold change (FC)", "setting": "Pseudomonas aeruginosa [1]", "result": 8}]}, {"smiles": "Cl.Cl.Cl.Cl.Cl.NC[C@H]1O[C@H](O[C@H]2[C@H](OCCCCCCCCCCCCN3CCN(c4cc5c(cc4F)c(=O)c(C(=O)O)cn5C4CC4)CC3)[C@@H](O)[C@H](N)C[C@@H]2N)[C@H](N)C[C@@H]1O", "values": [{"measurement": "fold change (FC)", "setting": "Escherichia coli", "result": 16}, {"measurement": "fold change (FC)", "setting": "Klebsiella pneumoniae [2]", "result": 64}, {"measurement": "fractional inhibitory concentration index (FICI)", "setting": "Acinetobacter baumannii [3]", "result": 0.039}]}, {"smiles": "COc1c(N2C[C@@H]3CCCN(CCCCCCCCCCCCO[C@@H]4[C@@H](O)[C@H](N)C[C@H](N)[C@H]4O[C@H]4O[C@H](CN)[C@@H](O)C[C@H]4N)[C@@H]3C2)c(F)cc2c(=O)c(C(=O)O)cn(C3CC3)c12.Cl.Cl.Cl.Cl.Cl", "values": [{"measurement": "fractional inhibitory concentration index (FICI)", "setting": "Acinetobacter baumannii [4]", "result": ">1"}, {"measurement": "fractional inhibitory concentration index (FICI)", "setting": "Acinetobacter baumannii [5]", "result": "0.031 - 0.047"}, {"measurement": "MIC80", "setting": "Pseudomonas aeruginosa [6]", "result": 1, "unit": "µg/mL"}, {"measurement": "fold change (FC)", "setting": "Pseudomonas aeruginosa [7]", "result": 512}, {"measurement": "fold change (FC)", "setting": "Klebsiella pneumoniae [8]", "result": 16}, {"measurement": "fractional inhibitory concentration index (FICI)", "setting": "Acinetobacter baumannii [9]", "result": ">1"}, {"measurement": "fold change (FC)", "setting": "Pseudomonas aeruginosa [10]", "result": 16}, {"measurement": "fold change (FC)", "setting": "Pseudomonas aeruginosa [11]", "result": 16}, {"measurement": "fold change (FC)", "setting": "Pseudomonas aeruginosa [12]", "result": 32}]}]}
